What was measured:
[1] = target: T1, Prostaglandin G/H synthase 1 (Ovis aries, UniProt P05979); experiment: Inhibition of ovine COX1 by enzyme immuno assay
T1 sequence (P05979 whole entry): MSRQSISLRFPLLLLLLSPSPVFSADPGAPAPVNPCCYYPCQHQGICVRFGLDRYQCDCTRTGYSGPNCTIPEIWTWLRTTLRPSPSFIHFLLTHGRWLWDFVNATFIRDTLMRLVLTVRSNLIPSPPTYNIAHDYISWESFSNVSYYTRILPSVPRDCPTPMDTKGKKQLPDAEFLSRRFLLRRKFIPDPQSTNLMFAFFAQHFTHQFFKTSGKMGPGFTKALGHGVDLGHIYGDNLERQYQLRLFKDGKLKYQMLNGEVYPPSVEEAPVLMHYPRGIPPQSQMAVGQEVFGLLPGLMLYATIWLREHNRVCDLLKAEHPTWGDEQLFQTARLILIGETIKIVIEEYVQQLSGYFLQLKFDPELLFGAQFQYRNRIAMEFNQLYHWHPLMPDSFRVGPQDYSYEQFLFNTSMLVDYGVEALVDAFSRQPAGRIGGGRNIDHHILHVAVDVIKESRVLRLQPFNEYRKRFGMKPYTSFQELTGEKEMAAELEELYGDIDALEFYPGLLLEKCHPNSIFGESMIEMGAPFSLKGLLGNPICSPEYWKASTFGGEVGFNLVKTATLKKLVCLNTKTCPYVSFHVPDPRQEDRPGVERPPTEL
Method in brief: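 Hematin-reconstituted purified ovine COX-1 (six units) in 0.1 M Tris-HCl pH 8.0 with 5 mM EDTA and 2 mM phenol. Pre-incubated 1 h at room temperature with inhibitor in DMSO, then arachidonic acid added for 2 min at 37 °C. PGH2 was reduced with stannous chloride and PGF2α measured by EIA. Run in duplicate; IC50 is the mean of the duplicates.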

Ovis aries = organism: Ovis aries; experiment: Selectivity ratio of IC50 for ovine COX1 to IC50 for ovine COX2
Method in brief: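 Purified hematin-reconstituted ovine COX-1 and COX-2 (six units each) in Tris–HCl 0.1 M pH 8.0, 5 mM EDTA, 2 mM phenol. Enzymes were preincubated 1 h at room temperature with inhibitor in DMSO, then given arachidonic acid for 2 min at 37 °C. PGF2α from SnCl2 reduction of PGH2 was read by EIA. IC50s are means of duplicates; ratio is COX-1 IC50/COX-2 IC50.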

[2] = target: T2, Polyunsaturated fatty acid lipoxygenase ALOX12 (Homo sapiens) (UniProt P18054); experiment: Inhibition of LOX12 from human platelets at 10 uM by enzyme immuno assay
T2 sequence (whole entry): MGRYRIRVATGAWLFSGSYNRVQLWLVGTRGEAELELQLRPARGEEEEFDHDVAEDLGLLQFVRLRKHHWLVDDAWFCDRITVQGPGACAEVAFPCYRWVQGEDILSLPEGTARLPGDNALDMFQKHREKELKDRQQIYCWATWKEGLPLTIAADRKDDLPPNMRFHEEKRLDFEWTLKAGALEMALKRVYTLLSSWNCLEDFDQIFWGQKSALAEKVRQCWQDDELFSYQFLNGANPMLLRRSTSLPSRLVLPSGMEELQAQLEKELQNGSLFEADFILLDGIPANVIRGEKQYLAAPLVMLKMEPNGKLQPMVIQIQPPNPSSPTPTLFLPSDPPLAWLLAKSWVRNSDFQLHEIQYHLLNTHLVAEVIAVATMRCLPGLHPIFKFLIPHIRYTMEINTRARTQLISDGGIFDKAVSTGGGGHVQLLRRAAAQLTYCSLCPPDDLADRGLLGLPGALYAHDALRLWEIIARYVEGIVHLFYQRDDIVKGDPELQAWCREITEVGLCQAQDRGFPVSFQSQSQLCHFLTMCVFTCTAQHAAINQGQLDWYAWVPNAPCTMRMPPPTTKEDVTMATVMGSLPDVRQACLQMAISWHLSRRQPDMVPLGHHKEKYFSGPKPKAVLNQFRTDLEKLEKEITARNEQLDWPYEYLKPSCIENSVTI
Method in brief: (§1)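 Run by a contract lab. Enzyme sources: human PBML cells (LOX-5), human platelets (LOX-12), rabbit reticulocytes (LOX-15). Substrates: endogenous arachidonic acid (LOX-5), added arachidonic acid (LOX-12), linoleic acid (LOX-15). Inhibition read as LTB4 (LOX-5), 12-HETE (LOX-12) or 15-HETE (LOX-15), quantified by EIA and spectrophotometrically.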

[3] = target: T3, Polyunsaturated fatty acid lipoxygenase ALOX15 (Oryctolagus cuniculus) (UniProt P12530); experiment: Inhibition of LOX15 from rabbit reticulocytes at 10 uM by enzyme immuno assay; method in brief: as §1
T3 sequence (whole entry): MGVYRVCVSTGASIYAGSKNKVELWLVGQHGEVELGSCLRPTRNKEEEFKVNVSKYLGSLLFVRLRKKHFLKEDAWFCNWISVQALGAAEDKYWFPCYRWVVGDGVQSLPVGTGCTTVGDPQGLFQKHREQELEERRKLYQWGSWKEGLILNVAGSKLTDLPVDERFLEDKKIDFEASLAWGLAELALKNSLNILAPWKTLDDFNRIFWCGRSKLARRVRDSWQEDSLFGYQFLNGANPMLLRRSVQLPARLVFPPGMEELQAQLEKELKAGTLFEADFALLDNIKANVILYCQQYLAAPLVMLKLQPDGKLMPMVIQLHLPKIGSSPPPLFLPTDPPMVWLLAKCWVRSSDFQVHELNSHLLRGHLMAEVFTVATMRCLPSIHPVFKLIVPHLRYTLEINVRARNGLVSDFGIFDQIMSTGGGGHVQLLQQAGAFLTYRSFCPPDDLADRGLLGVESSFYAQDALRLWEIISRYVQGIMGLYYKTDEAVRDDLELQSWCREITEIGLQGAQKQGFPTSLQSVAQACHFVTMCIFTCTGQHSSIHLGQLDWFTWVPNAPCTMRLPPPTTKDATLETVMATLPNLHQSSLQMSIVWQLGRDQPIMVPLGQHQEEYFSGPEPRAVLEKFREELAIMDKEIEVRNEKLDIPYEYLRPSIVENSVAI

[4] = target: T4, Polyunsaturated fatty acid 5-lipoxygenase (Homo sapiens) (UniProt P09917); experiment: Inhibition of LOX5 from human PBML cells at 10 uM by enzyme immuno assay; type: cell-based; method in brief: as §1
T4 sequence (whole entry): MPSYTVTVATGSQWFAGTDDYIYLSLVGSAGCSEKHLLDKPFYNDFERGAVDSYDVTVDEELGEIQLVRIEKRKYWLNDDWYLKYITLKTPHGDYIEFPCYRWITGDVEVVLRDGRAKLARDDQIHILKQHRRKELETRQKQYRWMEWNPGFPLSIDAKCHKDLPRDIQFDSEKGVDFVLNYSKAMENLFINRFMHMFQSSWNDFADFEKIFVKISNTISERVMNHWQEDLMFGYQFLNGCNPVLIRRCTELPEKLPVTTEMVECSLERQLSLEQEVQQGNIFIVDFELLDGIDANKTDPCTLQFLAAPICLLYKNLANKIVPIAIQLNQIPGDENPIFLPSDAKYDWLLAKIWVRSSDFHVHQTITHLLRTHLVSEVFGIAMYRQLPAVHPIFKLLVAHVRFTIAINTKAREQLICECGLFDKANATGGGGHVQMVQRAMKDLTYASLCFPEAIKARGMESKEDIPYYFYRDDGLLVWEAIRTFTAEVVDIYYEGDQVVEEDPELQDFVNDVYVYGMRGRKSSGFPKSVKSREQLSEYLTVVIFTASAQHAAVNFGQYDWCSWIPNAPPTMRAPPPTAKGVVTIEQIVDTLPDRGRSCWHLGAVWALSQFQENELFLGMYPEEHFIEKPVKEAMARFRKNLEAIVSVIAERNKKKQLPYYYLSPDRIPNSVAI

IC50 [1] [µM] | Ratio IC50 (Ovis aries) | inhibition [2] [%] | inhibition [3] [%] | inhibition [4] [%] | Compound
> 100 | 14 | – | – | – | Nc1ccc2c(C3CC(C(F)(F)F)=NN3c3ccc(S(N)(=O)=O)cc3)c[nH]c2c1 (configuration not stated)
> 100 | – | – | – | – | NS(=O)(=O)c1ccc(N2N=C(C(F)(F)F)CC2c2c[nH]c3ccccc23)cc1 (single isomer, unassigned; enantiomer 2) [listing 1 of 2 here]
– | – | 7 | 22 | – | Cc1ccc(-c2cc(C(F)(F)F)nn2-c2ccc(S(N)(=O)=O)cc2)cc1
– | > 119 | – | – | – | NS(=O)(=O)c1ccc(N2N=C(C(F)(F)F)CC2c2c[nH]c3ccccc23)cc1 (single isomer, unassigned; enantiomer 1) [listing 2 of 2 here]
– | > 345 | – | – | – | NS(=O)(=O)c1ccc(N2N=C(C(F)(F)F)CC2c2c[nH]c3c(Cl)cccc23)cc1 (single isomer, unassigned; enantiomer 1) [listing 2 of 2 here]
> 100 | > 23 | – | – | – | NS(=O)(=O)c1ccc(N2N=C(C(F)(F)F)CC2c2c[nH]c3cc(Br)ccc23)cc1 (configuration not stated)
– | > 8 | – | – | – | NS(=O)(=O)c1ccc(N2N=C(C(F)(F)F)CC2c2c[nH]c3ccccc23)cc1 (single isomer, unassigned; enantiomer 2) [listing 2 of 2 here]
– | > 72 | 5 | 31 | 41 | NS(=O)(=O)c1ccc(N2N=C(C(F)(F)F)CC2c2c[nH]c3ccccc23)cc1 (stereo in doubt; 5a) [listing 2 of 2 here]
> 100 | – | – | – | – | NS(=O)(=O)c1ccc(N2N=C(C(F)(F)F)CC2c2c[nH]c3c(Cl)cccc23)cc1 (stereo in doubt; 5f) [listing 1 of 2 here]
– | – | -2 | 6 | 11 | CS(=O)(=O)c1ccc(C2=C(c3ccccc3)C(=O)OC2)cc1
> 100 | 12 | – | – | – | COc1cccc2[nH]cc(C3CC(C(F)(F)F)=NN3c3ccc(S(N)(=O)=O)cc3)c12 (configuration not stated)
> 100 | 0 | – | – | – | NS(=O)(=O)c1ccc(N2N=C(C(F)(F)F)CC2c2c[nH]c3cc(F)ccc23)cc1 (configuration not stated)
> 100 | 0 | – | – | – | NS(=O)(=O)c1ccc(N2N=C(C(F)(F)F)CC2c2c[nH]c3ccc(C(=O)O)cc23)cc1 (configuration not stated)
> 100 | – | – | – | – | NS(=O)(=O)c1ccc(N2N=C(C(F)(F)F)CC2c2c[nH]c3c(Cl)cccc23)cc1 (single isomer, unassigned; enantiomer 2) [listing 2 of 2 here]
> 100 | 0 | – | – | – | NS(=O)(=O)c1ccc(N2N=C(C(F)(F)F)CC2c2c[nH]c3cc([N+](=O)[O-])ccc23)cc1 (configuration not stated)
> 100 | 0 | -2 | 36 | 51 | NS(=O)(=O)c1ccc(N2N=C(C(F)(F)F)CC2c2c[nH]c3cc(Cl)ccc23)cc1 (configuration not stated)
> 100 | > 3 | – | – | – | NS(=O)(=O)c1ccc(N2N=C(C(F)(F)F)CC2c2c[nH]c3ccc(Cl)cc23)cc1 (configuration not stated)
> 100 | > 17 | – | – | – | Cc1[nH]c2cc(Cl)ccc2c1C1CC(C(F)(F)F)=NN1c1ccc(S(N)(=O)=O)cc1 (configuration not stated)
– | > 26 | 3 | 36 | 94 | NS(=O)(=O)c1ccc(N2N=C(C(F)(F)F)CC2c2c[nH]c3c(Cl)cccc23)cc1 (stereo in doubt; 5f) [listing 2 of 2 here]

The remaining lines, values behind:

Compound | IC50 [1] [µM] | Ratio IC50 (Ovis aries) | inhibition [2] [%] | inhibition [3] [%] | inhibition [4] [%]
NS(=O)(=O)c1ccc(N2N=C(C(F)(F)F)CC2c2c[nH]c3ccccc23)cc1 (single isomer, unassigned; enantiomer 1) [listing 1 of 2 here] | > 100 | – | – | – | –
N#Cc1ccc2c(C3CC(C(F)(F)F)=NN3c3ccc(S(N)(=O)=O)cc3)c[nH]c2c1 (configuration not stated) | > 100 | 0 | – | – | –
NS(=O)(=O)c1ccc(N2N=C(C(F)(F)F)CC2c2c[nH]c3ccccc23)cc1 (stereo in doubt; 5a) [listing 1 of 2 here] | > 100 | – | – | – | –
NS(=O)(=O)c1ccc(N2N=C(C(F)(F)F)CC2c2c[nH]c3c([N+](=O)[O-])cccc23)cc1 (configuration not stated) | > 100 | 0 | – | – | –
Nc1ccc2[nH]cc(C3CC(C(F)(F)F)=NN3c3ccc(S(N)(=O)=O)cc3)c2c1 (configuration not stated) | > 100 | > 118 | – | – | –
NS(=O)(=O)c1ccc(N2N=C(C(F)(F)F)CC2c2c[nH]c3c(Cl)cccc23)cc1 (single isomer, unassigned; enantiomer 2) [listing 1 of 2 here] | – | > 1 | – | – | –
NS(=O)(=O)c1ccc(N2N=C(C(F)(F)F)CC2c2c[nH]c3c(Cl)cccc23)cc1 (single isomer, unassigned; enantiomer 1) [listing 1 of 2 here] | > 100 | – | – | – | –
Nc1cccc2c(C3CC(C(F)(F)F)=NN3c3ccc(S(N)(=O)=O)cc3)c[nH]c12 (configuration not stated) | > 100 | > 42 | – | – | –
NS(=O)(=O)c1ccc(N2N=C(C(F)(F)F)CC2c2c[nH]c3ccc([N+](=O)[O-])cc23)cc1 (configuration not stated) | > 100 | 2 | – | – | –
NS(=O)(=O)c1ccc(N2N=C(C(F)(F)F)CC2c2c[nH]c3ccc(F)cc23)cc1 (configuration not stated) | > 100 | > 8 | – | – | –
NS(=O)(=O)c1ccc(-n2nc(C(F)(F)F)cc2-c2c[nH]c3ccccc23)cc1 | > 100 | 0 | – | – | –
Nc1cccc2[nH]cc(C3CC(C(F)(F)F)=NN3c3ccc(S(N)(=O)=O)cc3)c12 (configuration not stated) | > 100 | 0 | – | – | –
N#Cc1ccc2[nH]cc(C3CC(C(F)(F)F)=NN3c3ccc(S(N)(=O)=O)cc3)c2c1 (configuration not stated) | > 100 | 0 | – | – | –

Source: ChEMBL document CHEMBL1144856, “Design, synthesis, and biological evaluation of 1-(4-sulfamylphenyl)-3-trifluoromethyl-5-indolyl pyrazolines as cyclooxygenase-2 (COX-2) and lipoxygenase (LOX) inhibitors” (Bioorg Med Chem, 2008)
